pIC50: −log10 of the molar value. Several values for one entry are separate records, joined by “and”; a condition that tells them apart may be missing. Identical values can stand only once.

The values that follow come from ChEMBL document CHEMBL1146599, “Substituted pyrrol-1-ylacetic acids that combine aldose reductase enzyme inhibitory activity and ability to prevent the nonenzymatic irreversible modification of proteins from monosaccharides” (J Med Chem, 2003).

The target of data set [1] is T1, Albumin (Bos taurus, UniProt P02769). Put plainly: Formation of DNPH-reactive carbonyl groups in bovine serum albumin exposed to fructose (5 mM); not detectable. Type of data set: functional. The conditions noted are these: cattle. In a few lines: (§1)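 Bovine serum albumin (fraction V, essentially fatty acid free) was incubated with fructose for 28 days. Compounds were added as potassium salts dissolved in water. Data are means ± SD with the number of samples given. Significance versus control was assessed by Student's t test.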

The target in data set [2] is Aldo-keto reductase family 1 member B1 (Rattus norvegicus) (UniProt P07943). Briefly: In vitro inhibitory activity against aldose reductase of rat lens at 10E-9 M concentration. The method in brief: (§2)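 Aldose reductase was prepared from lenses quickly removed from euthanized Fischer-344 rats of both sexes. Compounds were dissolved in 0.2 M NaHCO3. Activity was followed spectrophotometrically as NADPH oxidation. Runs were done in triplicate, and values are means with standard error from three determinations.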

Data set [3] has as its target T1, Albumin. Briefly: Glycation-induced fluorescence changes of bovine serum albumin when exposed to fructose (2.5 mM); p<0.001. Type of data set: functional. Conditions: cattle. In a few lines:
as §1

In data set [4] the target is T1, Albumin. Briefly: Formation of DNPH-reactive carbonyl groups in bovine serum albumin exposed to fructose (1 mM); p<0.001. Type of data set: functional. The conditions noted are these: cattle. In a few lines:
as §1

Data set [5] addresses Aldo-keto reductase family 1 member B1 (Rattus norvegicus) (UniProt P07943). Briefly: In vitro inhibitory activity against aldose reductase of rat lens at 10E-6 M concentration. The method in brief:
as §2

Data set [6] deals with T1, Albumin. Briefly: Glycation-induced fluorescence changes of bovine serum albumin when exposed to fructose (5 mM); p<0.001. The class given is functional. The conditions noted are these: cattle. The method in brief: as §1
Data set [7] concerns the target T1, Albumin. Put plainly: Formation of DNPH-reactive carbonyl groups in bovine serum albumin exposed to fructose (2.5 mM); not detectable. Type of data set: functional. Conditions: cattle. In a few lines:
as §1

In data set [8] the target is Aldo-keto reductase family 1 member B1 (Rattus norvegicus) (UniProt P07943). Briefly: In vitro inhibitory activity against aldose reductase of rat lens at 10E-8 M concentration. The method in brief:
as §2

Data set [9] has as its target T1, Albumin. Briefly: In vitro ability to inhibit the irreversible modification of the model protein albumin in the presence of fructose as glycating agent (1 mM). In a few lines: as §1
The target of data set [10] is T1, Albumin. Put plainly: In vitro ability to inhibit the irreversible modification of the model protein albumin in the presence of fructose as glycating agent (2.5 mM). The method in brief:
as §1

The target in data set [11] is Aldo-keto reductase family 1 member B1 (Rattus norvegicus, UniProt P07943). Put plainly: (§3) Inhibitory activity against aldose reductase enzyme. In a few lines:
as §2

In data set [12] the target is T1, Albumin. Briefly: In vitro ability to inhibit the irreversible modification of the model protein albumin in the presence of fructose as glycating agent (5 mM). The method in brief: as §1
The target in data set [13] is T1, Albumin. Briefly: Glycation-induced fluorescence changes of bovine serum albumin when exposed to fructose (1 mM); p<0.001. The class given is functional. Conditions: cattle. The method in brief:
as §1

Data set [14] concerns the target Aldo-keto reductase family 1 member B1 (Rattus norvegicus) (UniProt P07943). Put plainly: In vitro inhibitory activity against aldose reductase of rat lens at 10E-7 M concentration. The method in brief: as §2
The target is the same in data set [15]. Briefly: In vitro inhibitory activity against aldose reductase of rat lens at 10E-5 M concentration. In a few lines:
as §2

The target of data set [16] is T1, Albumin. Briefly: Formation of DNPH-reactive carbonyl groups in bovine serum albumin exposed to fructose; p<0.001. The class given is functional. Conditions: cattle. In a few lines:
as §1

The target in data set [17] is T1, Albumin. Put plainly: Glycation-induced fluorescence changes of bovine serum albumin when exposed to fructose (1 mM); p<0.01. Type of data set: functional. Conditions: cattle. The method in brief: as §1
The target of data set [18] is T1, Albumin. Put plainly: Formation of DNPH-reactive carbonyl groups in bovine serum albumin exposed to fructose (1 mM); p<0.01. The class given is functional. Conditions: cattle. The method in brief: as §1
Data set [19] deals with T1, Albumin. Put plainly: Formation of DNPH-reactive carbonyl groups in bovine serum albumin exposed to fructose (2.5 mM); p<0.001. The class given is functional. Conditions: cattle. The method in brief: as §1
Data set [20] deals with T1, Albumin. Put plainly: Formation of DNPH-reactive carbonyl groups in bovine serum albumin exposed to fructose (5 mM); not detectable. The class given is functional. The conditions noted are these: cattle, 5000 µM. In a few lines: as §1
Data set [21] concerns the target T1, Albumin. Briefly: Formation of DNPH-reactive carbonyl groups in bovine serum albumin exposed to fructose (1 mM); not detectable. The class given is functional. The conditions noted are these: cattle. In a few lines:
as §1

The target in data set [22] is T1, Albumin. Put plainly: Formation of DNPH-reactive carbonyl groups in bovine serum albumin exposed to fructose; not detectable. Conditions: cattle. Type of data set: functional. In a few lines: as §1
Data set [23] deals with Aldo-keto reductase family 1 member B1 (Homo sapiens, UniProt P15121). The data set is described as §3.

T1 sequence (P02769 whole entry): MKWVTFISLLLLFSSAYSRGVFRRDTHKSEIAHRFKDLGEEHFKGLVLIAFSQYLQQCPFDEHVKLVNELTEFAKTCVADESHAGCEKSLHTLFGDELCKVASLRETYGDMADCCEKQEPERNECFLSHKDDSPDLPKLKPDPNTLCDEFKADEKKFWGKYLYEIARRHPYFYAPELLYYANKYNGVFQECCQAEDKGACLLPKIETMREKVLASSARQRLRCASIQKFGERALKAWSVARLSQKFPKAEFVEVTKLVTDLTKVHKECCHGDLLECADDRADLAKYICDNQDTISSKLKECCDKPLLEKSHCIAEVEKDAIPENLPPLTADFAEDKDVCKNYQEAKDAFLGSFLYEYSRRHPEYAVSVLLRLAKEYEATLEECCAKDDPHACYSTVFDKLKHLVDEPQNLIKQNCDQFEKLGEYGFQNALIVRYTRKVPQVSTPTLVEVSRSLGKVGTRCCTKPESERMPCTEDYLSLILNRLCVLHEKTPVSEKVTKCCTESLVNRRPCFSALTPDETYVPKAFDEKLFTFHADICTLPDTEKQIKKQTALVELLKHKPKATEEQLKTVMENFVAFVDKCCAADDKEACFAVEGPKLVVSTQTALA

For orientation: inhibition means the relative decrease from the control value, in per cent. As a reminder, the Inhibition is the relative decrease from the control value, in per cent. In general, pIC50 refers to −log10 of the IC50, conventionally taken in molar units. A higher pIC50 goes with a low IC50. As for `COc1ccc(C(=O)c2cc(C(=O)c3ccc(OC)cc3)n(CC(=O)O)c2)cc1`, the Carbonyl group result in [1] is “not detectable”; in data set [4], 2.52 nM/mg; in data set [7], “not detectable”. The inhibition came to 41% in data set [2], 96% in data set [5], 59% in data set [8] and 94% in [14]. Also, the Relative florescence came out at 11.8 in [3], 3.3 in data set [6] and 17.3 in data set [13]. In addition, the Inhibition is 50% in data set [9]; 57% and 100% in [10]; 100% in data set [12]. In data set [9], the inhibition at 1000 µM amounted to 38%. In [11], this compound had a negative logarithm of the IC50 (pIC50) of 8.63.
In data set [5], `O=C(O)Cn1ccc(C(=O)c2ccccc2)c1` had an inhibition of 27%.
For the compound `O=C(O)Cn1cccc1C(=O)c1ccccc1`, the inhibition in data set [15] is 36%.
For `O=C(O)Cn1ccc(Cc2ccccc2)c1`, the inhibition in data set [5] was 9%.
In [16], `Cc1c(C)c2c(c(C)c1O)CCC(C)(C(=O)O)O2` (stereo unspecified) [TROLOX] came in with a Carbonyl group of 3.44 nM/mg. In data set [15], this compound had an inhibition of 12%. In addition, in data set [9], the Inhibition was 54% and 32%. This compound showed a Relative florescence in data set [13] of 12.8.
In data set [5], `O=C(O)Cn1ccc(C(=O)c2cccc(Cl)c2)c1` registered an inhibition of 44%.
On the same count and under the same terms, in the case of `O=C(O)Cn1ccc(C(=O)c2ccc(O)cc2)c1` it was 45%.
`COc1ccc(C(=O)c2cc(C(=O)c3ccccc3)n(CC(=O)O)c2)cc1`: the Relative florescence came to 23.1 in data set [17], 11.5 in data set [3] and 6.9 in [6]. Further, the Carbonyl group in data set [18] was 4.38 nM/mg; in data set [19], 1.7 nM/mg; in data set [20], “not detectable”. The inhibition in [5] was found to be 93%; in data set [8], 13%; in data set [14] it was 51%. The Inhibition in data set [9] is 20%; in data set [10] it was 41% and 66%; in data set [12] it was 75% and 100%. The inhibition at 1000 µM in data set [9] stood at 17%.
In [5], `O=C(O)Cn1ccc(C(=O)c2ccc3occc3c2)c1` displayed an inhibition of 40%.
The same measure, in the same setting: in the case of `O=C(O)Cn1ccc(C(=O)c2ccc(Cl)cc2)c1` it was 41%; in that of `O=C(O)Cn1ccc(C(=O)Cc2ccccc2)c1`, 29%.
For the compound `COc1ccc(C(=O)c2ccn(CC(=O)O)c2)cc1`, the results for the inhibition in data set [5] and in data set [14] were 72% and 26%, respectively.
For the compound `O=C(O)Cn1ccc(C(=O)c2ccc(C(F)(F)F)cc2)c1`, the inhibition in data set [5] is 47%.
Same read-out and setting: in the case of `O=C(O)Cn1ccc(C(=O)c2ccc3c(c2)CCO3)c1` it was 42%.
On to `O=C(O)Cn1ccc(C(=O)c2ccc3ccccc3c2)c1`, for which the inhibition in data set [5] worked out at 79%; in [8], 49%; in [14] it was 72%.
On to `O=C(O)Cn1cc(C(=O)c2ccccc2)c2ccccc21`, for which the inhibition in data set [5] amounted to 38%.
The same measure, in the same setting: in the case of `Cc1ccc(C(=O)c2ccn(CC(=O)O)c2)cc1` it was 46%.
As for `O=C(O)Cn1cc(C(=O)c2ccccc2)cc1C(=O)c1ccccc1`, the inhibition turned out to be 82% in data set [5], 27% in [8] and 62% in data set [14].
In the case of `O=C(O)Cn1ccc(C(=O)c2cccc3ccccc23)c1`, the inhibition was found to be 58% in data set [5] and 59% in [14].
In the case of `Cn1cc(C(=O)c2ccn(CC(=O)O)c2)c2ccccc21`, the inhibition in [5] was 38%.
Turning to `O=C(O)Cn1ccc(C(=O)c2ccc(-c3ccccc3)cc2)c1`, the inhibition in data set [5] turned out to be 76%; in data set [14] it was 37%.
In data set [5], `CC(C)(C)c1ccc(C(=O)c2ccn(CC(=O)O)c2)cc1` yielded an inhibition of 41%.
Same read-out and setting: in the case of `O=C(O)Cn1ccc(C(=O)c2ccc([N+](=O)[O-])cc2)c1` it was 18%.
As for `O=C(O)Cn1ccc(C(=O)c2ccc(-n3cccc3)cc2)c1`, the Carbonyl group result in data set [21], in [1] and in [7] was “not detectable” in each case. Moreover, the Relative florescence in data set [3] stood at 9.8; in data set [6] it was 4.7; in data set [13], 17.4. Moreover, the inhibition in data set [5] worked out at 80%; in data set [14], 39%. Also, the Inhibition in data set [9] is 37% and 100%; in data set [10], 65% and 100%; in [12] it was 100%.
On to `O=C(O)Cn1ccc(C(=O)c2ccn(-c3ccccc3)c2)c1`, for which the values for the Carbonyl group entry in data set [22], in [4] and in [7] were “not detectable”, 1.55 nM/mg and “not detectable”, respectively. Besides, the figures for the Relative florescence in data set [3], in [6] and in data set [13] were 21, 16.4 and 21, respectively. Also, the inhibition was 67% in [5] and 39% in data set [14]. Also, the Inhibition was 24% and 69% in data set [9]; 41% and 100% in [12].
In [23], `NC(=O)[C@@H]1C[C@]2(NC(=O)NC2=O)c2cc(F)ccc2O1` had a pIC50 of 7.46.
